≈ marks a conversion by molar mass, not a printed value.
Legend:
Mycobacterium kansasii [1] = test: Antimicrobial activity against Mycobacterium kansasii My 6509/96 after 7 days; assay type: functional; settings: 168 h
How it was run: (§1)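 Run in Šula semisynthetic liquid medium containing bovine serum. Compounds added as DMSO solutions at final concentrations of […]. Each strain was also inoculated onto Löwenstein–Jensen medium to control inoculum sterility and growth.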

Mycobacterium kansasii [2] = test: Antimicrobial activity against Mycobacterium kansasii My 235/80 after 21 days; assay type: functional; settings: 504 h; how it was run: as §1
Mycobacterium kansasii [3] = test: Antimicrobial activity against Mycobacterium kansasii My 235/80 after 7 days; assay type: functional; settings: 168 h; how it was run: as §1
Mycobacterium kansasii [4] = test: Antimicrobial activity against Mycobacterium kansasii My 6509/96 after 14 days; assay type: functional; settings: 336 h; how it was run: as §1
[5] = test system: Mycobacterium tuberculosis; test: Antimicrobial activity against Mycobacterium tuberculosis My 331/88 after 14 days; assay type: functional; settings: 336 h
Mycobacterium avium [6] = test: Antimicrobial activity against Mycobacterium avium My 330/88 after 14 days; assay type: functional; settings: 336 h
Mycobacterium kansasii [7] = test: Antimicrobial activity against Mycobacterium kansasii My 6509/96 after 21 days; assay type: functional; settings: 504 h; how it was run: as §1
[8] = test system: Mycobacterium tuberculosis; test: Antimicrobial activity against Mycobacterium tuberculosis My 331/88 after 21 days; assay type: functional; settings: 504 h
L929 = test: Antiproliferative activity against mouse L929 cells after 72 hrs; assay type: functional; settings: L929, 72 h
How it was run: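 About 10,000 adherent cells per well in RPMI 1640 with 10% heat-inactivated FBS and penicillin/streptomycin, without HEPES. Exposed to 10 concentrations for 72 h at 37 °C in humidified 5% CO₂. Monolayers fixed with glutaraldehyde, stained 15 min with 0.05% methylene blue, and eluted with 0.33 N HCl; OD read at 630 nm. GI50 derived from dose–response curves relative to control.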

HeLa = test: Cytotoxicity against human HeLa cells after 72 hrs; assay type: functional; settings: for CC50: Homo sapiens, HeLa, 72 h
How it was run: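 About 10,000 cells per well in RPMI 1640 were preincubated 48 h without compound. The 10 test concentrations were then applied onto the monolayers and incubated 72 h at 37 °C in humidified 5% CO₂. Monolayers fixed with glutaraldehyde, stained with 0.05% methylene blue, and eluted with 0.33 N HCl; optical density measured at 630 nm.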

Mycobacterium kansasii [9] = test: Antimicrobial activity against Mycobacterium kansasii My 235/80 after 14 days; assay type: functional; settings: 336 h; how it was run: as §1
Mycobacterium avium [10] = test: Antimicrobial activity against Mycobacterium avium My 330/88 after 21 days; assay type: functional; settings: 504 h
K562 = test: Antiproliferative activity against human K562 cells after 72 hrs; assay type: functional; settings: K562, 72 h
How it was run: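 About 10,000 suspension cells per well in RPMI 1640 with 10% heat-inactivated FBS and penicillin/streptomycin, without HEPES. Exposed to 10 concentrations for 72 h at 37 °C in humidified 5% CO₂. Wells diluted 1:50 in CASYTON and counted electronically, each result the mean of three successive counts. GI50 is where the concentration–response curve crosses 50% of control cell count.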

Candida albicans [11] = test: Antifungal activity against Candida albicans ATCC 44859 after 24 hrs; assay type: functional; settings: ATCC 44859, 24 h
How it was run: (§2)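 Modified NCCLS M27-A broth microdilution with clinical isolates subcultured on Sabouraud dextrose agar. Suspensions diluted 1:50 in RPMI 1640 to give a final inoculum of 0.5–2.5×10³ CFU/mL for yeasts or 0.5–5×10⁴ CFU/mL for molds. The RPMI had L-glutamine, no bicarbonate, and 0.165 M MOPS to pH 7.0. Twofold dilutions from 250 to 0.49. Plates held at 35 °C, humid, without agitation. MIC is the lowest concentration giving ≥80% inhibition versus drug-free control, read at 24 and 48 h.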

Trichophyton benhamiae [12] = test: Antifungal activity against Trichophyton mentagrophytes 445 after 120 hrs; assay type: functional, Arthroderma benhamiae
How it was run: (§3)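 Same modified M27-A microdilution with the mold inoculum of 0.5–5×10⁴ CFU/mL. Medium was RPMI 1640 with L-glutamine, no bicarbonate, and 0.165 M MOPS at pH 7.0. Twofold dilutions from 250 to 0.49. Incubated at 35 °C in a humid atmosphere.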

Lichtheimia corymbifera [13] = test: Antifungal activity against Absidia corymbifera 272 after 48 hrs; assay type: functional; how it was run: as §2
Candida tropicalis [14] = test: Antifungal activity against Candida tropicalis 156 after 24 hrs; assay type: functional; how it was run: as §2
Pichia kudriavzevii [15] = test: Antifungal activity against Candida krusei E28 after 24 hrs; assay type: functional; how it was run: as §2
Trichophyton benhamiae [16] = test: Antifungal activity against Trichophyton mentagrophytes 445 after 72 hrs; assay type: functional, Arthroderma benhamiae; how it was run: as §3
Candida albicans [17] = test: Antifungal activity against Candida albicans ATCC 44859 after 48 hrs; assay type: functional; settings: ATCC 44859, 48 h; how it was run: as §2
Trichosporon beigelii [18] = test: Antifungal activity against Trichosporon beigelii 1188 after 48 hrs; assay type: functional; how it was run: as §2
Nakaseomyces glabratus [19] = test: Antifungal activity against Candida glabrata 20/I after 48 hrs; assay type: functional; how it was run: as §2
Pichia kudriavzevii [20] = test: Antifungal activity against Candida krusei E28 after 48 hrs; assay type: functional; how it was run: as §2
Lichtheimia corymbifera [21] = test: Antifungal activity against Absidia corymbifera 272 after 24 hrs; assay type: functional; how it was run: as §2
Aspergillus fumigatus [22] = test: Antifungal activity against Aspergillus fumigatus 231 after 24 hrs; assay type: functional; how it was run: as §2
Aspergillus fumigatus [23] = test: Antifungal activity against Aspergillus fumigatus 231 after 48 hrs; assay type: functional; how it was run: as §2
Trichosporon beigelii [24] = test: Antifungal activity against Trichosporon beigelii 1188 after 24 hrs; assay type: functional; how it was run: as §2
Nakaseomyces glabratus [25] = test: Antifungal activity against Candida glabrata 20/I after 24 hrs; assay type: functional; how it was run: as §2
Candida tropicalis [26] = test: Antifungal activity against Candida tropicalis 156 after 48 hrs; assay type: functional; how it was run: as §2

Structure (SMILES)	MIC (Mycobacterium kansasii [1])	MIC (Mycobacterium kansasii [2])	MIC (Mycobacterium kansasii [3])	MIC (Mycobacterium kansasii [4])	MIC [5]	MIC (Mycobacterium avium [6])	MIC (Mycobacterium kansasii [7])	MIC [8]	GI50 (L929)	CC10 (HeLa)	CC50 (HeLa)	MIC (Mycobacterium kansasii [9])	MIC (Mycobacterium avium [10])	GI50 (K562)	MIC (Candida albicans [11])	MIC (Trichophyton benhamiae [12])	MIC (Lichtheimia corymbifera [13])	MIC (Candida tropicalis [14])	MIC (Pichia kudriavzevii [15])	MIC (Trichophyton benhamiae [16])	further results
Sc1nnnn1-c1ccccc1	> 500 µM	> 500 µM	> 500 µM	> 500 µM	> 500 µM	> 500 µM	> 500 µM	> 500 µM	> 50 mg/L	40 mg/L (≈ 224 µM)	> 50 mg/L	> 500 µM	> 500 µM	> 50 mg/L	–	–	–	–	–	–	–
Sc1nnnn1-c1ccc(Cl)cc1	250 µM (≈ 53.2 µg/mL)	> 500 µM	500 µM (≈ 106 µg/mL)	500 µM (≈ 106 µg/mL)	500 µM (≈ 106 µg/mL)	> 500 µM	> 500 µM	> 500 µM	> 50 mg/L	26.4 mg/L (≈ 124 µM)	48.9 mg/L (≈ 230 µM)	> 500 µM	> 500 µM	42.6 mg/L (≈ 200 µM)	–	–	–	–	–	–	–
Sc1nnnn1-c1ccc(Cl)c(Cl)c1	250 µM (≈ 61.8 µg/mL)	500 µM (≈ 124 µg/mL)	500 µM (≈ 124 µg/mL)	500 µM (≈ 124 µg/mL)	250 µM (≈ 61.8 µg/mL)	> 250 µM	500 µM (≈ 124 µg/mL)	250 µM (≈ 61.8 µg/mL)	33.4 mg/L (≈ 135 µM)	18.1 mg/L (≈ 73.2 µM)	33.3 mg/L (≈ 135 µM)	500 µM (≈ 124 µg/mL)	> 500 µM	31 mg/L (≈ 125 µM)	–	–	–	–	–	–	–
Cc1ccc(-n2nnnc2SCCCCCCCOc2ccc3c(c2)CC[C@@H]2[C@@H]3CC[C@]3(C)C(=O)CC[C@@H]23)cc1	–	> 500 µM	–	–	500 µM (≈ 279 µg/mL)	> 500 µM	–	> 500 µM	> 50 mg/L	28.7 mg/L (≈ 51.4 µM)	> 50 mg/L	> 500 µM	–	> 50 mg/L	> 250 µM	> 250 µM	> 250 µM	> 250 µM	> 250 µM	> 250 µM	MIC (Candida albicans [17]): > 250 µM; MIC (Trichosporon beigelii [18]): > 250 µM; MIC (Nakaseomyces glabratus [19]): > 250 µM; MIC (Pichia kudriavzevii [20]): > 250 µM; MIC (Lichtheimia corymbifera [21]): > 250 µM; MIC (Aspergillus fumigatus [22]): 250 µM (≈ 140 µg/mL); MIC (Aspergillus fumigatus [23]): > 250 µM; MIC (Trichosporon beigelii [24]): > 250 µM; MIC (Nakaseomyces glabratus [25]): > 250 µM; MIC (Candida tropicalis [26]): > 250 µM
C[C@]12CC[C@@H]3c4ccc(OCCCCCCCSc5nnnn5-c5ccccc5)cc4CC[C@H]3[C@@H]1CCC2=O	–	> 500 µM	–	–	> 500 µM	–	> 500 µM	> 500 µM	> 50 mg/L	20.3 mg/L (≈ 37.3 µM)	> 50 mg/L	> 500 µM	–	> 50 mg/L	> 250 µM	> 250 µM	> 250 µM	> 250 µM	> 250 µM	> 250 µM	MIC (Candida albicans [17]): > 250 µM; MIC (Trichosporon beigelii [18]): > 250 µM; MIC (Nakaseomyces glabratus [19]): > 250 µM; MIC (Pichia kudriavzevii [20]): > 250 µM; MIC (Lichtheimia corymbifera [21]): > 250 µM; MIC (Aspergillus fumigatus [22]): 250 µM (≈ 136 µg/mL); MIC (Aspergillus fumigatus [23]): > 250 µM; MIC (Trichosporon beigelii [24]): > 250 µM; MIC (Nakaseomyces glabratus [25]): > 250 µM; MIC (Candida tropicalis [26]): > 250 µM
C[C@]12CC[C@@H]3c4ccc(OCCCCCCCSc5nnnn5-c5ccc(Cl)cc5)cc4CC[C@H]3[C@@H]1CCC2=O	–	–	–	–	–	–	–	–	> 50 mg/L	50 mg/L (≈ 86.3 µM)	> 50 mg/L	–	–	> 50 mg/L	> 250 µM	> 250 µM	> 250 µM	> 250 µM	> 250 µM	> 250 µM	MIC (Candida albicans [17]): > 250 µM; MIC (Trichosporon beigelii [18]): > 250 µM; MIC (Nakaseomyces glabratus [19]): > 250 µM; MIC (Pichia kudriavzevii [20]): > 250 µM; MIC (Lichtheimia corymbifera [21]): > 250 µM; MIC (Aspergillus fumigatus [22]): 250 µM (≈ 145 µg/mL); MIC (Aspergillus fumigatus [23]): > 250 µM; MIC (Trichosporon beigelii [24]): > 250 µM; MIC (Nakaseomyces glabratus [25]): > 250 µM; MIC (Candida tropicalis [26]): > 250 µM

— ChEMBL document CHEMBL1143019, “Hybrid molecules of estrone: new compounds with potential antibacterial, antifungal, and antiproliferative activities” (2007)
